# ChEMBL document CHEMBL4152311, “Structure-activity relationship studies and pharmacological characterization of N5-heteroarylalkyl-substituted-2-(2-furanyl)thiazolo[5,4-d]pyrimidine-5,7-diamine-based derivatives as inverse agonists at human A2A adenosine receptor” (Eur J Med Chem, 2018)
# Tests used:
# [1] = target: T1, Adenosine receptor A1 (Homo sapiens) (UniProt P30542); experiment: Inverse agonist activity at human adenosine A1 receptor expressed in CHO cells assessed as cAMP accumulation at 10 uM measured after 150 mins in presence of [3H]cAMP by scintillation counting method relative to control; type: functional, cell-based
# T1 sequence (whole entry): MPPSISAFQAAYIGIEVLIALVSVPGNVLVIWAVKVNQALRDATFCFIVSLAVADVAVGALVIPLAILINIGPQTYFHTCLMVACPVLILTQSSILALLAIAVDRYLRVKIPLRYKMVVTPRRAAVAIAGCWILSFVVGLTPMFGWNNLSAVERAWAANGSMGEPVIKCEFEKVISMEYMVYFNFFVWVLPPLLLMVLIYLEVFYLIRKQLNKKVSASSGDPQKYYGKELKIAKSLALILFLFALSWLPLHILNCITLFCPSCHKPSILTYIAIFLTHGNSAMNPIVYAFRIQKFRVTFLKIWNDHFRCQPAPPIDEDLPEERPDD
# Method in brief: (§1)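 Intact CHO cells expressing human A1, A2B or A3 receptor (grown in DMEM F12) exposed to test compound at 10 μM under basal conditions, no agonist; cAMP measured by competitive protein binding with [3H]-cAMP. Result as percent of basal cAMP (basal = 100%); mean ± SEM.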
# [2] = target: T2, Adenosine receptor A2a (Homo sapiens, UniProt P29274); experiment: Displacement of [3H]ZM241385 from human adenosine A2A receptor expressed in CHO cell membranes measured after 60 mins by scintillation counting method
# T2 sequence (P29274 whole entry): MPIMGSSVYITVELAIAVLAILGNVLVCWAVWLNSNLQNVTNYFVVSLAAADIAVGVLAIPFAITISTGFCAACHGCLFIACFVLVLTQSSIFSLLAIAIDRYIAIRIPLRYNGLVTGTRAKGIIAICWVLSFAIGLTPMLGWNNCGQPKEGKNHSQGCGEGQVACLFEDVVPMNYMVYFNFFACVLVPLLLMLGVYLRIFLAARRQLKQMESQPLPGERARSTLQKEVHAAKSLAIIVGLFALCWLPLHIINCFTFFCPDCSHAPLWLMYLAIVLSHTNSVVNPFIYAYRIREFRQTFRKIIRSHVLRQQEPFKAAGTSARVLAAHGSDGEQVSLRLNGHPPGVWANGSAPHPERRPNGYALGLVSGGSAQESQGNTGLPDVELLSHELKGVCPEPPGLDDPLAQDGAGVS
# [3] = target: T3, Adenosine receptor A3 (Homo sapiens) (UniProt P0DMS8); experiment: Inverse agonist activity at human adenosine A3 receptor expressed in CHO cells assessed as cAMP accumulation at 10 uM measured after 150 mins in presence of [3H]cAMP by scintillation counting method relative to control; type: functional, cell-based; method in brief: as §1
# T3 sequence (whole entry): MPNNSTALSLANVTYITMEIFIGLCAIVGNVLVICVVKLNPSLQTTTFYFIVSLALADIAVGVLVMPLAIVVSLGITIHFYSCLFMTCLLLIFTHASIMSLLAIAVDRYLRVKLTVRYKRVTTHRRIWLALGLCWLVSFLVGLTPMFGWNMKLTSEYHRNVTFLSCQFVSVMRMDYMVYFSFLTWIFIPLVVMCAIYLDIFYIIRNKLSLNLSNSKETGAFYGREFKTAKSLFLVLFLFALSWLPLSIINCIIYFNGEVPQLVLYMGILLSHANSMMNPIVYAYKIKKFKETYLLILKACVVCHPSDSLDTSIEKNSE
# [4] = target: T4, Adenosine receptor A2b (Homo sapiens) (UniProt P29275); experiment: Inverse agonist activity at human adenosine A2B receptor expressed in CHO cells assessed as cAMP accumulation at 10 uM measured after 150 mins in presence of [3H]cAMP by scintillation counting method relative to control; type: functional, cell-based; method in brief: as §1
# T4 sequence (whole entry): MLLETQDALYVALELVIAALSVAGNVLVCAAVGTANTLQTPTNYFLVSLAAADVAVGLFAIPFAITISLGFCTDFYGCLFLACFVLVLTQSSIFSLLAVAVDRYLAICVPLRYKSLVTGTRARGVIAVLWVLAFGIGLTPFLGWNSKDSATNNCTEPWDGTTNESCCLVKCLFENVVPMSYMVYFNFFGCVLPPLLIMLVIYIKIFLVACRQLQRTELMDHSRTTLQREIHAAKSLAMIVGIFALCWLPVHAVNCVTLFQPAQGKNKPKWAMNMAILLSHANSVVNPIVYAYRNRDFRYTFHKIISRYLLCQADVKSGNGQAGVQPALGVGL
# [5] = target: T5, Adenosine receptor A1 (Homo sapiens, UniProt P30542); experiment: Displacement of [3H]DPCPX from human adenosine A1 receptor expressed in CHO cell membranes measured after 90 mins by scintillation counting method
# T5 sequence (P30542 whole entry): T1 sequence (whole entry)
# [6] = target: T6, Adenosine receptor A2b (Homo sapiens, UniProt P29275); experiment: Antagonist activity at human adenosine A2B receptor expressed in CHO cells assessed as inhibition of NECA-stimulated cAMP accumulation measured after 150 mins in presence of [3H]cAMP by scintillation counting method
# T6 sequence (P29275 whole entry): T4 sequence (whole entry)
# [7] = target: T7, Adenosine receptor A3 (Homo sapiens, UniProt P0DMS8); experiment: Displacement of [125I]AB-MECA from human adenosine A3 receptor expressed in CHO cell membranes measured after 120 mins by scintillation counting method
# T7 sequence (P0DMS8 whole entry): T3 sequence (whole entry)
# Method in brief: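 Membranes from CHO cells transfected with the human receptor (A1 or A3) competed against [3H]DPCPX (A1) or [125I]AB-MECA (A3) over a range of test concentrations, per earlier-described method; percent inhibition taken at 10 μM.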
# [8] = target: T2, Adenosine receptor A2a; experiment: Antagonist activity against human adenosine A2A receptor expressed in CHO cells assessed as inhibition of CGS21680-stimulated cAMP accumulation measured after 150 mins in presence of [3H]cAMP by scintillation counting method; type: functional, cell-based
# [9] = target: T2, Adenosine receptor A2a; experiment: Inverse agonist activity at human adenosine A2A receptor expressed in CHO cells assessed as inhibition of cAMP accumulation measured after 150 mins in presence of [3H]cAMP by scintillation counting method; type: functional, cell-based
Activity [1],KiH [2],KiL [2],Activity [3],Activity [4],Ki [5],IC50 [6],Ki [2],Ki [7],IC50 [8],IC50 [9],Compound
96%,217 fM,0.68 nM,100%,97%,–,–,–,–,–,–,Nc1nc(NCc2cccnc2)nc2sc(-c3ccco3)nc12
–,–,–,–,–,71 nM,91 nM,34 nM,15.3 nM,–,–,Cc1ccc(-c2nc3c(N)nc(NCc4cccs4)nc3s2)o1
101%,39 fM,1.73 nM,104%,101%,–,–,–,–,–,–,Nc1nc(NCc2ccco2)nc2sc(-c3ccco3)nc12
99%,–,–,103%,106%,17.3 nM,4570 nM,2.24 nM,275 nM,4.41 nM,3.36 nM,COc1ccccc1CNc1nc(N)c2nc(-c3cccs3)sc2n1
101%,–,–,105%,–,–,–,–,–,–,–,Nc1nc(NCCc2ccc(O)cc2)nc2nc(-c3ccco3)nn12
102%,–,–,98%,102%,–,–,–,–,–,–,Nc1nc(NCc2cnccn2)nc2sc(-c3ccco3)nc12
–,–,–,–,–,29 nM,389 nM,20 nM,141 nM,–,–,COc1ccccc1CNc1nc(N)c2nc(-c3ccc(C)o3)sc2n1
103%,–,–,101%,98%,–,–,–,–,–,–,Nc1nc(NCc2ccccn2)nc2sc(-c3ccco3)nc12
100%,10.6 fM,18 nM,94%,99%,–,–,–,–,–,–,Nc1nc(NCCc2cccs2)nc2sc(-c3ccco3)nc12

# Further lines, the compound ahead of its results:
Compound,Activity [1],KiH [2],KiL [2],Activity [3],Activity [4],Ki [5],IC50 [6],Ki [2],Ki [7],IC50 [8],IC50 [9]
Nc1nc(NCCc2ccco2)nc2sc(-c3ccco3)nc12,95%,–,–,97%,103%,–,–,–,–,–,–
Nc1nc(NCc2cccs2)nc2sc(-c3ccco3)nc12,98%,10.7 fM,3.82 nM,96%,99%,–,–,–,–,–,–
Nc1nc(NCc2ccncc2)nc2sc(-c3ccco3)nc12,103%,–,–,102%,103%,–,–,–,–,–,–
COc1cccc(CNc2nc(N)c3nc(-c4cccs4)sc3n2)c1,–,–,–,–,–,37 nM,2770 nM,22 nM,430 nM,–,–
Nc1nc(NCc2cccs2)nc2sc(-c3cccs3)nc12,97%,–,–,99%,96%,73 nM,547 nM,10.1 nM,38 nM,17.6 nM,13.2 nM
Nc1nc(NCc2ccsc2)nc2sc(-c3ccco3)nc12,98%,–,–,105%,99%,–,–,–,–,–,–
COc1cccc(CNc2nc(N)c3nc(-c4ccc(C)o4)sc3n2)c1,–,–,–,–,–,70 nM,120 nM,144 nM,160 nM,–,–
Nc1nc(NCCc2cccnc2)nc2sc(-c3ccco3)nc12,102%,–,–,102%,97%,–,–,–,–,–,–
